Experimental data of several laboratories.
Each line is one published result; the experiments were not run side by side.
Target: Serine/threonine-protein kinase Nek10 (NEK10, Homo sapiens, UniProt Q6ZWH5)
Sequence (Q6ZWH5 1-1172, as in one of the studies): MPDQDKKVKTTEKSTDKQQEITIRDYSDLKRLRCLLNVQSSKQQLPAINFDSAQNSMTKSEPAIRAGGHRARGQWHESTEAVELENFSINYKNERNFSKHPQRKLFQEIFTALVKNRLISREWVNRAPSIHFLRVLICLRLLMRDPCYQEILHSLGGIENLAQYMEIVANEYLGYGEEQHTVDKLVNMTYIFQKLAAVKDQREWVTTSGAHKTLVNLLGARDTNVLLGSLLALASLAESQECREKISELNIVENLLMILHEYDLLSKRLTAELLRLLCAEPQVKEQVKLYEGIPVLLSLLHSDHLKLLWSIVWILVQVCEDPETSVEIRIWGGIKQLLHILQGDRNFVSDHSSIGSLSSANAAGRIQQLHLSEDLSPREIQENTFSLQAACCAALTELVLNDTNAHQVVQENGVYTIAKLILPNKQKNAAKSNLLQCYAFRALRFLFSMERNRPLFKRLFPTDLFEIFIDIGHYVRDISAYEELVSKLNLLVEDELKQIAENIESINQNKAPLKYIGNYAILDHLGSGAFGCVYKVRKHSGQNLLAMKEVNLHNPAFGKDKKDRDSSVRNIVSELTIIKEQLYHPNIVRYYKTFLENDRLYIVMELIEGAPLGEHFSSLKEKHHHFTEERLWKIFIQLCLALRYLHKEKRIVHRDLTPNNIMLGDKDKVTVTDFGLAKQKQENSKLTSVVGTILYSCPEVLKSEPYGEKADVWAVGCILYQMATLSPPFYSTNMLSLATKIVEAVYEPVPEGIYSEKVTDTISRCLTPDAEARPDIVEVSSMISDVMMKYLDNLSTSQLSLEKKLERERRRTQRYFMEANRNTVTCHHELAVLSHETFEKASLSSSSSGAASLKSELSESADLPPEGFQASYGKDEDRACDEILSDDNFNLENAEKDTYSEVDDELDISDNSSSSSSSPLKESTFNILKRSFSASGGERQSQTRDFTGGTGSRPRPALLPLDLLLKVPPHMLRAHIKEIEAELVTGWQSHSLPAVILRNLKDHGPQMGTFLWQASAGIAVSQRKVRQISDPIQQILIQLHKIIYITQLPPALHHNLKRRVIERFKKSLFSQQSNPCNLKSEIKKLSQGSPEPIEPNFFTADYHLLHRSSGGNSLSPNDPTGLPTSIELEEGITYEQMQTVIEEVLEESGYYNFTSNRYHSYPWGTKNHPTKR

Compound	read-out	technique	tested at	remaining binding [%]
Cc1cnc(Nc2ccc(C(=O)N3CCC(N4CCCC4)CC3)cc2)nc1-c1cc2ccccc2s1	binding	competition with immobilised ligand	1 µM	71
c1cnn2ncc(-c3ccnc(N4CCC45COC5)n3)c2c1	binding		1 µM	98
O=C(Nc1cccnn1)N1CCC(=Cc2cccc(Oc3ccc(C(F)(F)F)cn3)c2)CC1	cell-free assay	competition with immobilised ligand	1 µM	100
FC(F)(F)Oc1cccc(-c2cnc3ccc(-c4ccncc4)nn23)c1	cell-free assay	competition with immobilised ligand	5 µM	28
CC1CCCN1c1nccc(-c2cnn3ncccc23)n1 (stereo not drawn)	binding		1 µM	100
c1cncc(-c2cccc(Nc3nccc(NC4CCCCC4)n3)c2)c1	binding	competition with immobilised ligand	10 µM	1.6
C[C@@H](c1cccc(C#N)c1)n1cc(Cl)cc(C(N)=O)c1=N	cell-free assay	competition with immobilised ligand	1 µM	91
O=C(NCC1CCOCC1)c1n[nH]cc1NC(=O)c1c(F)cccc1F	binding	competition with immobilised ligand	1 µM	72
CN(C)c1nccc(-c2cnc3ncccn23)n1	binding		1 µM	59
Cc1c[nH]c2nccc(Oc3c(F)cc(Nc4cc(Cl)nc(N)n4)cc3F)c12	cell-free assay	competition with immobilised ligand	0.1 µM	75
COc1cnc(Nc2cccc(S(N)(=O)=O)c2)nc1N1CCN(c2ccccc2)CC1	binding	competition with immobilised ligand	1 µM	69
O=C(c1ccc(Nc2nccc(-c3cc4ccccc4s3)n2)cc1)N1CCC(N2CCCC2)CC1	binding	competition with immobilised ligand	1 µM	43
CN(c1nccc(-c2cnn3ncccc23)n1)C1CC1	binding		1 µM	100
CN(C)c1ncnc(-c2ccc3nc(Nc4cc(CN5CCN(C(=O)CC(F)(F)F)CC5)ccn4)[nH]c3c2)c1Cl	cell-free assay	competition with immobilised ligand	1 µM	72
O=C(NCCCN1CCOCC1)c1ccc(Nc2ncc(Cl)c(-c3ccc(Cl)s3)n2)cc1	binding	competition with immobilised ligand	1 µM	48
CNC(=O)[C@@H]1CC[C@@H](n2c(-c3ccc4cnccc4c3)nc3ccc(C(=O)NCc4cccc(C(N)=O)c4)cc32)C1	binding	competition with immobilised ligand	1 µM	92
COc1cccc(CNC(=O)c2nc3scc(COCc4ccc(C(=O)O)cc4)c3c(=O)[nH]2)c1	cell-free assay	competition with immobilised ligand	1 µM	61.7
C[C@@H](c1ccc(-n2cnc3c(N)ncnc32)cc1)N1CCc2nn(C)c(Cc3ccccc3)c2C1=O	binding	competition with immobilised ligand	0.1 µM	80
